Screens deposited in PubChem by several laboratories.
Hits are enriched below; roughly 3% of the tested compounds scored in any of these assays.
CendR NRP1 mod: modulators of CendR peptide binding to NRP-1, primary screen, biochemical, fluorescence polarization, uHTS; FAM-RPARPAR peptide binding to NRP-1; actives 0.85% (n = 360,000); inhibition, % at 25 µM; Neuropilin-1 (Homo sapiens), O14786; AID 602438, 2012;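 active = inhibition or corrected inhibition above about 18%, plus a signal ratio from 0.5 to 1.5, limit read from the data, passing the limit was not always enough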
PLCg1 inh: PLC-gamma1 enzyme inhibitors, primary screen, biochemical, fluorescence, purified enzyme; 1-phosphatidylinositol 4,5-bisphosphate phosphodiesterase gamma-1 (Homo sapiens), P19174; fluorogenic substrate; inhibition, % at 12.2 µM; actives 0.84% (n = 370,000); AID 720700, 2013; in the data active = inhibition above about 9.5%
Tn7 DDE FP: inhibitors of Tn7 peptide binding to fibrin DD(E), primary screen, biochemical, fluorescence polarization, human fibrin, Tn7 probe; Fibrinogen beta chain (Homo sapiens), P02675; FP displacement of FITC-Tn7 peptide from fibrin DD(E); 0% = median of compound wells per plate; inhibition, % at 8.3 µM; actives 0.13% (n = 370,000);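 active = inhibition above the mean of compounds falling within the control limits plus 3 SD of them, cut at about 14% in these data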;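 also: 0% = plate median of compound wells and 100% = 10 µM Aha-Tn7 peptide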
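assay system = human clot-derived fibrin DD(E) complex | quantity = Fibrin-DD(E) at 2 µM final | timing = 10 min preincubation, 3 h with tracer, room temperature | signal = fluorescence polarization | measure = percent inhibition | benchmarks = high control wells with 10 µM unlabelled Aha-Tn7 peptide (full inhibition) | replicates = singlicate testing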
DDE Tn6 FP inh: inhibitors of Tn6 peptide binding to fibrin DD(E), primary screen, biochemical, fluorescence polarization, human fibrin, Tn6 probe. Fibrin DD(E) TRITC-Tn6 fluorescence polarization displacement. actives 0.21% (n = 370,000). inhibition, % at 8.3 µM. Fibrinogen beta chain (Homo sapiens), P02675;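 active = inhibition above a per-campaign cutoff: mean of compounds within control limits plus 3 SD, cut at about 15% in these data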;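 also: 0% = median of all compound wells on the plate and 100% = blocking peptide control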
PLCb3 inh: human PLC-beta3 inhibitors, primary screen, biochemical, fluorescence. Purified PLC-beta3, fluorogenic substrate. 1-phosphatidylinositol 4,5-bisphosphate phosphodiesterase beta-3 (Homo sapiens), Q01970. inhibition, % at 12.2 µM. actives 0.18% (n = 370,000); in the data active = inhibition above about 11%;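 also: 0% = median of compound wells on plate and 100% = full blocker control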
Target sequence (Q01970 whole entry, looked up): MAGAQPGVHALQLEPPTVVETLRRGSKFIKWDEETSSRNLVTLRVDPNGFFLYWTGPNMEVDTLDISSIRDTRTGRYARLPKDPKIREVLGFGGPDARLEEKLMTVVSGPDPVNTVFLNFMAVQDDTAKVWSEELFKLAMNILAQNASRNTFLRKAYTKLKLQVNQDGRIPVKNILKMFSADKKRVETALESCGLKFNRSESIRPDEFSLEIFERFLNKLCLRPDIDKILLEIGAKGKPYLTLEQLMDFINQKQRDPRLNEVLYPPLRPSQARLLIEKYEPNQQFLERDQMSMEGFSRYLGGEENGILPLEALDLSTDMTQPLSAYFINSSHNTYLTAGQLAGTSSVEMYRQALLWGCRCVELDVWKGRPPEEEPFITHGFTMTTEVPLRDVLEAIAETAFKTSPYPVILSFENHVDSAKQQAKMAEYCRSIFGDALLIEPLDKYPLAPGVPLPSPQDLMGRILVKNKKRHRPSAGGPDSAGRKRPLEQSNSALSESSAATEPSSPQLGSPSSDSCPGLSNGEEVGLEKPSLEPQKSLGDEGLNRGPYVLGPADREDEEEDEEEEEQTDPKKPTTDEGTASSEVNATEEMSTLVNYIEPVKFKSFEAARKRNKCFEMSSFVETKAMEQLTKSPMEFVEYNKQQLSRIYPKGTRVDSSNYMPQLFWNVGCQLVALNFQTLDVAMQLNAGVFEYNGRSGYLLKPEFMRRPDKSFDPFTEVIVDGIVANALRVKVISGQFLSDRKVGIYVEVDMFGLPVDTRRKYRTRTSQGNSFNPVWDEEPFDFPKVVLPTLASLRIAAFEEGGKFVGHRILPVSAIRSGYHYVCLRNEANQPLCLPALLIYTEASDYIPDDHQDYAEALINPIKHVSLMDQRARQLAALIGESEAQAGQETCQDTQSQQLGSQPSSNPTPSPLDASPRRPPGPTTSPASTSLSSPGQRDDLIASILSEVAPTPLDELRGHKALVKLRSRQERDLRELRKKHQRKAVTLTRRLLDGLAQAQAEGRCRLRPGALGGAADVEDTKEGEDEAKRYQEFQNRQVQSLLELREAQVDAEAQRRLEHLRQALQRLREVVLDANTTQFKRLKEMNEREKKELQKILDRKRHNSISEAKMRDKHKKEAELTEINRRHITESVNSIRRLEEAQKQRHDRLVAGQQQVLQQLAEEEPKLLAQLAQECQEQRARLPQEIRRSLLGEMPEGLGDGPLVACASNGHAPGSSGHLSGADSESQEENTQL
KLK7 zymogen act: proKLK7 zymogen activators, primary screen, biochemical, fluorescence intensity; Kallikrein-7 (Homo sapiens), P49862; purified proKLK7, EDANS-DABCYL substrate fluorescence; 100% is mature enzyme control, 0% vehicle; activation, % at 7 µM; actives 0.9% (n = 370,000); AID 652039, 2013;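 active = activation above the mean of all tested compounds plus 3 SD, computed per campaign excluding outliers beyond control limits, cut at about 13% in these data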
* = called active by the depositor; . = no result shown.

SMILES	CendR NRP1 mod	PLCg1 inh	Tn7 DDE FP	DDE Tn6 FP inh	PLCb3 inh	KLK7 zymogen act
Cc1cc(F)ccc1S(=O)(=O)Nc1ccccc1C(=O)Nc1ncn[nH]1	19*	-122	3	-1	-146	-8
Cc1nc2cc(C(=O)N3CCN(C(=O)C(Cl)Cl)CC3)ccc2n1C1CCCC1	.	-2	5	-6	-6	0
CC(=O)Nc1ccc(NC(=O)c2cc(-c3cc(F)ccc3OCC3CCCO3)n[nH]2)cc1 (stereo unspecified)	16	0	4	1	2	0
COc1ccc(NC(=O)/C(Cl)=C(/Cl)S(=O)(=O)Cc2ccccc2)cn1	-2	10*	0	-4	7	2
Cc1cc(C)n(CCc2nc(-c3cccs3)cs2)n1	31*	1	-2	-4	1	-2
Cc1ccc(NC(=S)NC(=O)c2cncc(Br)c2)c(C)c1	-4	3	0	2	-3	0
Cc1nn(C)cc1NC(=O)C[C@H]1CC[C@H]2[C@@H](COc3ccc(NC(=O)Nc4ccccc4)cc3C(=O)N2C)O1	.	9	3	-2	6	0
Cc1ccc(/C=N/Nc2nc3ccccc3[nH]2)s1	29*	-27	4	-10	-29	-1
O=C(NC1CCCC1)c1ccc(COc2ccccc2)o1	.	0	0	-10	-6	0
O=C(O)c1ccccc1CSc1ccccn1	40*	0	7	-5	3	1
NC(=O)C(c1ccc(Cl)cc1Cl)c1ncc(C(F)(F)F)cc1Cl (stereo unspecified)	23*	-1	1	-4	2	0
Cc1cccc(N(CC(=O)NCc2ccc(F)cc2)C(=O)c2csnn2)c1C	20*	0	-2	5	-2	0
O=C(O)c1cc2ncc(CCO)cn2n1	24*	-7	2	2	-17	1
CCCCc1c(-c2ccccc2OC)ncn1C(C)c1ccc(Cl)cc1 (stereo unspecified)	.	-2	3	-9	-3	0
O=C(c1ccccc1)c1ccccc1	0	9	1	1	11*	0
CC(=O)Nc1ccc(S(=O)(=O)N(C)CC(=O)N/N=C/c2cccc(O)c2)cc1	6	-1	1	3	0	-1
C(=NOCCc1ccccc1)c1cccnc1	1	-3	5	2	-2	0
CC(C)CC(=O)Nc1ccc2nn(-c3ccccc3)nc2c1	0	-134	7	-6	-141	3
COc1ccc(N(CC(=O)NCc2ccco2)C(=O)CCC(=O)Nc2ccccn2)cc1	21*	4	0	-7	-5	0
O=[N+]([O-])c1ccc(OCCCN2CCC(C(O)(c3ccccc3)c3ccccc3)CC2)c(Cl)c1	.	4	-1	-7	3	0
COC(C[C@H]1O[C@@H]1[C@H](O)[C@H](C)OCc1ccccc1)OC	26*	6	-2	-6	7	0
Cc1ccccc1NC(=O)Cn1nnc(-c2ccncc2)n1	.	0	3	0	0	0
O=C(OC12CCCN(C1)/C(=C/c1ccncc1)C2)c1cccc(F)c1 (stereo unspecified)	.	-10	3	3	-9	1
COC(=O)[C@@]12CCCCC=C1N(CCc1ccc(Cl)cc1)C(=O)[C@H]2CC(=O)NCCc1ccccc1OC	.	-3	8	-2	1	0
CCOc1ccc(N(CC(=O)NCc2ccco2)C(=O)CCC(=O)Nc2ccccn2)cc1	5	2	-2	-8	-2	1
SMILES	CendR NRP1 mod	PLCg1 inh	Tn7 DDE FP	DDE Tn6 FP inh	PLCb3 inh	KLK7 zymogen act
O=C(Nc1ccc2c(c1)OCO2)O[C@@H]1C[C@H]2CCC(=O)N3CC[C@@H](C1)[C@@H]23	21*	0	4	-9	-3	0
COc1ccc(NC2CCCN(C(=O)CSc3ccncc3)C2)cc1 (stereo unspecified)	23*	-1	9	2	-10	0
CC(C)NC(=O)CSc1ccccc1C(=O)N1CCN(S(=O)(=O)Cc2ccccc2)CC1	12	11*	-7	2	-2	0
CCOC(=O)c1ccc(NC(=O)C2(c3ccccc3)CCOCC2)cc1	31*	0	4	1	1	0
CN(Cc1cccc2cnccc12)C(=O)CCc1nnc(CCc2ccccc2)o1	-9	-3	1	2	1	1
CC(C)C(CCNC1CCN(C)CC1)c1ccc(Cl)cc1 (stereo unspecified)	-1	3	0	1	5	-1
Cc1cc(=O)[nH]c(N2CCN(c3ccc(Cl)cc3)CC2)n1	3	7	9	4	-1	0
COC(=O)N1C[C@H](OCCCOCc2ccccc2)[C@H]2C[C@@H]1c1ccccc1O2	.	1	5	-3	1	0
CCOC(Cn1ccc(=O)[nH]c1=O)OCC	26*	-3	1	3	-7	0
C[n+]1cccc2c(Br)ccc([O-])c21	26*	8	-4	-3	-6	0
Cc1ccc(-c2nnc(SCC(=O)Nc3ccc(Oc4ccccc4)cc3)n2-c2ccc(Cl)cc2)cc1	.	1	-9	1	5	0
Cc1n[nH]c(=O)nc1NCc1ccco1	25*	4	-4	-6	3	0
